Columns and labels:
Assay type in all cases: functional, cell-based
SK-OV-3 = assay: Cytotoxicity against human SKOV3 cells
How it was run: (§1)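 Cells were kept in McCoy's 5A with 10% FBS and 2 mM L-glutamine at 37 °C and 5% CO2. About 4000 cells per well were plated and left to adhere overnight. Compounds from 50 mM DMSO stocks were diluted in medium (dilution series 100 µM to 0.1 pM, before addition) and added in duplicate. After 72 h, viability was read by CellTiter-Glo luminescence at room temperature.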

COLO-829 = assay: Cytotoxicity against human COLO829 cells; how it was run: as §1
HT-29 = assay: Cytotoxicity against human HT-29 cells; how it was run: as §1

Compound	IC50 (SK-OV-3) [nM]	IC50 (COLO-829) [nM]	IC50 (HT-29) [nM]
COc1cc(O)c2c(c1)[C@H]1O[C@@H]1C[C@H](O)[C@H](O)C(=O)/C=C\C[C@H](C)OC2=O [HYPOTHEMYCIN]	5900	70	150
C[C@H]1C/C=C/[C@@H](O)[C@@H](O)CC[C@H]2O[C@@H]2c2cc(O)cc(O)c2C(=O)O1	> 100000	> 100000	> 100000
C[C@H]1C/C=C\C(=O)[C@@H](O)[C@@H](O)C[C@H]2O[C@@H]2c2cc(O)cc(O)c2C(=O)O1	1800	38	100
COc1cc(O)c2c(c1)[C@H]1O[C@@H]1CCCC(=O)CCC[C@H](C)OC2=O	> 100000		

Source: ChEMBL document CHEMBL1158082, “Cytotoxic hypothemycin analogues from Hypomyces subiculosus” (J Nat Prod, 2006)
